The subject of assay [1] is Mus musculus. In words: Antinociceptive activity in Swiss albino mouse assessed as reduction in capsaicin-induced paw licking at 10 mg/kg, ip administered 30 mins prior to capsaicin-challenge. The assay is classed as functional, organism-based. Also noted: dose 10 mg/kg. In short, it runs like this:
(§1)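 Swiss albino mice (25–35 g) of either sex, acclimatized at least 1 h, each used once; groups of 6. Treatments given ip 30 min before intraplantar capsaicin (1.6 µg in 20 µL) into right hind paw; saline (0.5 mL) control, diclofenac 25 mg/kg reference, test doses 5 or 10 mg/kg. Time spent paw licking and twitching recorded over 10 min per animal.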

Assay [2] deals with T1, Prostaglandin G/H synthase 1 (Ovis aries, UniProt P05979).
T1 sequence (P05979 whole entry): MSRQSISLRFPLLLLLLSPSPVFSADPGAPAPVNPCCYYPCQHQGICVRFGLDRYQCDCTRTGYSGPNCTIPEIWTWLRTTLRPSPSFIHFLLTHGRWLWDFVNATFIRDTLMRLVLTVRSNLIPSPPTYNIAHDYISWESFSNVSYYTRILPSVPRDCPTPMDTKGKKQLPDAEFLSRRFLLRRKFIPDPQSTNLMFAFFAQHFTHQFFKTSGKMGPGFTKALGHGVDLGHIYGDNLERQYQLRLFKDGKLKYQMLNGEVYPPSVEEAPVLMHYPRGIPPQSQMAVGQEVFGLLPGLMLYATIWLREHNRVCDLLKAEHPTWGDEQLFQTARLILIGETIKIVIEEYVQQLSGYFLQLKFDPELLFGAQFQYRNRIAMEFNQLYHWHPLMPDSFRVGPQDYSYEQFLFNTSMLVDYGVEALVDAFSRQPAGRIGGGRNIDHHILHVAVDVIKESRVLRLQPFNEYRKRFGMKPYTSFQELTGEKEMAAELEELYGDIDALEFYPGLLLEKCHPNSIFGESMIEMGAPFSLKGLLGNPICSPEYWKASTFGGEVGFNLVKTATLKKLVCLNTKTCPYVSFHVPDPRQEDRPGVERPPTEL
In words: Inhibition of ovine COX1 using arachidonic acid as substrate incubated for 10 mins prior to substrate addition measured after 2 mins by spectrophotometry. In short, it runs like this: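 Ovine COX-1 with heme, preincubated 10 min at 37 °C with inhibitor at 10^-3 to 10^-6 M. Arachidonic acid reaction for 2 min, stopped with 1 M HCl, then stannous chloride. Prostaglandin quantified by competitive EIA with AChE tracer, Ellman's reagent read at 420 nm. Heat-inactivated enzyme for background. Run in duplicate; IC50 fitted from % inhibition against concentration.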

The test system of assay [3] is Mus musculus. In words: Antinociceptive activity in Swiss albino mouse assessed as reduction in capsaicin-induced paw licking at 5 mg/kg, ip administered 30 mins prior to capsaicin-challenge. Details: dose 5 mg/kg. The assay is classed as functional, organism-based. A digest of the protocol: as §1
The target of assay [4] is T2, Prostaglandin G/H synthase 1 (Ovis aries) (UniProt P05979).
T2 sequence (whole entry): T1 sequence (P05979 whole entry)
In words: Inhibition of ovine COX1 using arachidonic acid as substrate at 10^-8 to 10^-5 M incubated for 10 mins prior to substrate addition measured after 2 mins by spectrophotometry. A digest of the protocol:
(§2)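 Human recombinant COX-2 or ovine COX-1 with heme in reaction buffer, preincubated with inhibitor 10 min at 37 °C. Arachidonic acid then added for 2 min, stopped with 1 M HCl, followed by stannous chloride. Prostaglandin measured by AChE-tracer EIA, 18 h at room temperature, Ellman's development, absorbance at 420 nm. Boiled enzyme as background. Duplicates; IC50 from % inhibition versus concentration plot.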

The target in assay [5] is T3, Prostaglandin G/H synthase 2 (Homo sapiens) (UniProt P35354).
T3 sequence (whole entry): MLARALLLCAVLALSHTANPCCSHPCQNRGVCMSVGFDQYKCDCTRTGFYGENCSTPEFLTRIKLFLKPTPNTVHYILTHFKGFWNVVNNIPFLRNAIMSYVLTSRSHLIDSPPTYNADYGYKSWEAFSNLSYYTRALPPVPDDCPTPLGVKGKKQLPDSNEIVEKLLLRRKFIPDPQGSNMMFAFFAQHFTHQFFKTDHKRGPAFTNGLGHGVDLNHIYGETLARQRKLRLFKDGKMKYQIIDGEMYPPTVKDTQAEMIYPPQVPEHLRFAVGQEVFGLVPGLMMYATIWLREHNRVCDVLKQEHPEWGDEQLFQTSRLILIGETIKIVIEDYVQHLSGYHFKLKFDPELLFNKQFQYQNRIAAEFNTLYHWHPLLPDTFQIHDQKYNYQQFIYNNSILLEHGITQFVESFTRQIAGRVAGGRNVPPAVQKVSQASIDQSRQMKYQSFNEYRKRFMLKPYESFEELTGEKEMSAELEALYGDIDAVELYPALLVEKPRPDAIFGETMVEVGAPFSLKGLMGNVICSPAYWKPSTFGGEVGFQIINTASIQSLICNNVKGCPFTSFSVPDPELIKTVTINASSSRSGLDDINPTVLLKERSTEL
In words: Inhibition of human recombinant COX2 using arachidonic acid as substrate at 10^-8 to 10^-5 M incubated for 10 mins prior to substrate addition measured after 2 mins by spectrophotometry. In short, it runs like this: as §2

The subject of assay [6] is Mus musculus. Description: Antinociceptive activity in Swiss albino mouse assessed as reduction in capsaicin-induced paw licking at 25 mg/kg, ip administered 30 mins prior to capsaicin-challenge. The assay is classed as functional, organism-based. Details: dose 25 mg/kg. A digest of the protocol:
as §1

Calls of active or inactive are those of the source. The rule behind the calls is not given here.

As to `O=C1/C(=C\c2cn(CCCOc3cc(O)c4c(=O)cc(-c5ccccc5)oc4c3)c3ccccc23)c2ccccc2N1c1c(Cl)cccc1Cl`, the outcome in the assay on Mus musculus [1] and in the assay on Mus musculus [3] was Active. In assay [2], this compound displayed an IC50 of 115 µM.

As to `O=c1cc(-c2ccccc2)oc2cc(O)cc(O)c12` [CHRYSIN], in assay [2], the IC50 turned out to be 39.3 µM.

`CC1=NN(c2cccc(Cl)c2)C(=O)/C1=C\c1cn(CCCCOc2cc(O)c3c(=O)cc(-c4ccccc4)oc3c2)c2ccccc12`: the result in the assay with Mus musculus [1] and in the assay on Mus musculus [3] was Active. In assay [2], this compound showed an IC50 of 90 µM.

Regarding `O=C1Nc2ccccc2/C1=C/c1cn(CCCCOc2cc(O)c3c(=O)cc(-c4ccccc4)oc3c2)c2ccccc12`, the inhibition entry in assay [4] and in assay [5] was “inactive” throughout.

On to `O=C(O)Cc1ccccc1Nc1c(Cl)cccc1Cl`, for which, in the assay on Mus musculus [6], the result was Active.

In the case of `CC1=NN(c2cccc(Cl)c2)C(=O)/C1=C\c1cn(CCCOc2cc(O)c3c(=O)cc(-c4ccccc4)oc3c2)c2ccccc12`, the outcome with Mus musculus [1] was Active. In assay [2], the IC50 amounted to 118 µM. Also, in the assay with Mus musculus [3], the outcome was inactive.

Take `O=C1/C(=C\c2cn(CCCCOc3cc(O)c4c(=O)cc(-c5ccccc5)oc4c3)c3ccccc23)c2ccccc2N1c1c(Cl)cccc1Cl`: the inhibition result in assay [4] and in assay [5] was “inactive” in each case.

`O=C1Nc2ccccc2/C1=C/c1cn(CCCOc2cc(O)c3c(=O)cc(-c4ccccc4)oc3c2)c2ccccc12`: the outcome in the assay with Mus musculus [1] and in the assay with Mus musculus [3] was inactive. Besides, the IC50 in assay [2] amounted to 102 µM.

The values are drawn from ChEMBL document CHEMBL3098023, “Rationally designed hybrid molecules with appreciable COX-2 inhibitory and anti-nociceptive activities” (Bioorg Med Chem Lett, 2014).
